Assays:
[1] = Cytotoxicity against human Molt4/C8 cells after 2 days; conditions: MOLT-4, 48 h
[2] = Inhibition of bovine tubulin polymerization; design: species or system Bos taurus
In short: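 Purified bovine brain tubulin (10 μM) in glutamate buffer was preincubated with varying compound concentrations at 30 °C, then cooled to 0 °C. GTP was added and the mixture warmed to 30 °C in a recording spectrophotometer. Assembly was followed by turbidity.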

Bos taurus = species: Bos taurus; experiment: Displacement of [3H]colchicine from bovine tubulin at 5 uM
In short: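 Reaction mixtures held 1 μM bovine brain tubulin, 5 μM [3H]colchicine and 5 μM test compound. Inhibition of radiolabelled colchicine binding to tubulin is expressed as percent inhibition.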

FM3A = experiment: Cytotoxicity against mouse FM3A0 cells after 2 days; type: functional, cell-based; conditions: 48 h
K562 [3] = experiment: Cell cycle arrest in human K562 cells assessed as accumulation at S phase at 16 nM after 24 hrs by flow cytometry; type: functional
In short: (§1)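 K562 leukaemia cells were cultured for 24 h with compound at one fixed concentration. DNA content per cell was measured by the standard propidium iodide procedure and flow cytometry. Proportions of cells in the sub-G0–G1 (apoptotic), G0–G1, S and G2–M peaks were compared with an untreated control.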

CCRF-CEM = experiment: Cytotoxicity against human CEM cells after 2 days; type: functional, cell-based; conditions: 48 h
L1210 = experiment: Cytotoxicity against mouse L1210 cells after 2 days; type: functional, cell-based; conditions: L1210, 48 h
In short: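 Cells were incubated with the compounds at 37 °C for two days, then counted on a Coulter counter. IC50 is the concentration that inhibits cell proliferation by 50%.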

K562 [4] = experiment: Cell cycle arrest in human K562 cells assessed as accumulation at sub-G0/G1 phase at 16 nM after 24 hrs by flow cytometry; type: functional; in short: as §1
K562 [5] = experiment: Cell cycle arrest in human K562 cells assessed as accumulation at G2 phase at 16 nM after 24 hrs by flow cytometry; type: functional; in short: as §1
HeLa = experiment: Cytotoxicity against human HeLa cells after 2 days; type: functional, cell-based; conditions: 48 h
K562 [6] = experiment: Cell cycle arrest in human K562 cells assessed as accumulation at G1 phase at 16 nM after 24 hrs by flow cytometry; type: functional; in short: as §1
K562 [7] = experiment: Cell cycle arrest in human K562 cells assessed as accumulation at G1 phase at 980 nM after 24 hrs by flow cytometry; type: functional; in short: as §1
K562 [8] = experiment: Cell cycle arrest in human K562 cells assessed as accumulation at S phase at 980 nM after 24 hrs by flow cytometry; type: functional; in short: as §1
K562 [9] = experiment: Cell cycle arrest in human K562 cells assessed as accumulation at sub-G0/G1 phase at 980 nM after 24 hrs by flow cytometry; type: functional; in short: as §1
K562 [10] = experiment: Cell cycle arrest in human K562 cells assessed as accumulation at G2 phase at 980 nM after 24 hrs by flow cytometry; type: functional; in short: as §1
K562 [11] = experiment: Cell cycle arrest in human K562 cells assessed as accumulation at G2 phase at 420 nM after 24 hrs by flow cytometry; type: functional
K562 [12] = experiment: Cell cycle arrest in human K562 cells assessed as accumulation at G1 phase at 420 nM after 24 hrs by flow cytometry; type: functional
K562 [13] = experiment: Cell cycle arrest in human K562 cells assessed as accumulation at sub-G0/G1 phase at 420 nM after 24 hrs by flow cytometry; type: functional
K562 [14] = experiment: Cell cycle arrest in human K562 cells assessed as accumulation at S phase at 420 nM after 24 hrs by flow cytometry; type: functional
K562 [15] = experiment: Cell cycle arrest in human K562 cells assessed as accumulation at G1 phase at 230 nM after 24 hrs by flow cytometry; type: functional; in short: as §1
K562 [16] = experiment: Cell cycle arrest in human K562 cells assessed as accumulation at sub-G0/G1 phase at 230 nM after 24 hrs by flow cytometry; type: functional; in short: as §1
K562 [17] = experiment: Cell cycle arrest in human K562 cells assessed as accumulation at S phase at 230 nM after 24 hrs by flow cytometry; type: functional; in short: as §1
K562 [18] = experiment: Cell cycle arrest in human K562 cells assessed as accumulation at G2 phase at 230 nM after 24 hrs by flow cytometry; type: functional; in short: as §1
K562 [19] = experiment: Cell cycle arrest in human K562 cells assessed as accumulation at G2 phase at 1.62 µM after 24 hrs by flow cytometry
K562 [20] = experiment: Cell cycle arrest in human K562 cells assessed as accumulation at sub-G0/G1 phase at 1.62 µM after 24 hrs by flow cytometry
K562 [21] = experiment: Cell cycle arrest in human K562 cells assessed as accumulation at G1 phase at 1.62 µM after 24 hrs by flow cytometry
K562 [22] = experiment: Cell cycle arrest in human K562 cells assessed as accumulation at S phase at 1.62 µM after 24 hrs by flow cytometry

IC50 [2] [nM] | SMILES | IC50 [1] [nM] | IC50 (FM3A) [nM] | IC50 (CCRF-CEM) [nM] | IC50 (L1210) [nM] | IC50 (HeLa) [nM] | other results
430 | CCOc1ccc2c(C)c(C(=O)c3cc(OC)c(OC)c(OC)c3)oc2c1 | 1.2 | 2.8 | 2.8 | 2 | 6.3 | Activity (Bos taurus): 96%; Activity (K562 [3]): 25.34%; Activity (K562 [4]): 13.24%; Activity (K562 [5]): 70.99%; Activity (K562 [6]): 3.67%
 | COc1cc(C(=O)c2oc3c(OC)cccc3c2C)cc(OC)c1OC | 400 | 1700 | 2400 | 1700 | 530 | 
1100 | COc1cc(C(=O)c2cc3c(OC)cccc3o2)cc(OC)c1OC | 360 | 550 | 870 | 410 | 410 | Activity (K562 [7]): 4.14%; Activity (Bos taurus): 76%; Activity (K562 [8]): 37.4%; Activity (K562 [9]): 20.71%; Activity (K562 [10]): 58.46%
 | COc1ccc2cc(C(OC)c3cc(OC)c(OC)c(OC)c3)oc2c1 (configuration not stated) | > 10000 | > 10000 | > 10000 | > 10000 | 4400 | 
 | COc1cc2cc(C(=O)c3cc(OC)c(OC)c(OC)c3)oc2cc1OC | 770 | 1200 | 1900 | 1800 | 570 | 
 | COc1ccc2cc(Cc3cc(OC)c(OC)c(OC)c3)oc2c1 | 770 | 2600 | 1500 | 2300 | 680 | 
 | COc1ccc2c(N)c(C(=O)c3cc(OC)c(OC)c(OC)c3)oc2c1 | 140 |  |  |  |  | 
 | COc1cc(C(=O)c2cc3cc(Br)ccc3o2)cc(OC)c1OC | > 10000 | > 10000 | > 10000 | > 10000 | > 10000 | 
 | COc1ccc2c3c(oc2c1)C(=O)c1cc(OC)c(OC)c(OC)c1-3 | > 10000 | > 10000 | > 10000 | > 10000 | > 10000 | 
 | COc1cc(C(=O)c2cc3cc(Cl)ccc3o2)cc(OC)c1OC | > 10000 | > 10000 | > 10000 | > 10000 | > 10000 | 
1200 | COc1ccc2oc(C(=O)c3cc(OC)c(OC)c(OC)c3)c(C)c2c1 | 1900 | 4400 | 400 | 2300 |  | Activity (K562 [15]): 1.44%; Activity (K562 [16]): 18.18%; Activity (Bos taurus): 65%; Activity (K562 [17]): 40.38%; Activity (K562 [18]): 58.18%
 | COc1cc(C(=O)c2cc3ccccc3o2)cc(OC)c1OC | 8000 | > 10000 | > 10000 | > 10000 |  | 
 | COc1cc(C(=O)c2cc3cc(OC)c(OC)c(OC)c3o2)cc(OC)c1OC | > 10000 | > 10000 | > 10000 | > 10000 | > 10000 | 
6900 | COc1cc(C(=O)c2oc3cc(F)ccc3c2C)cc(OC)c1OC | 2100 | 3700 | 2700 | 3500 |  | Activity (K562 [19]): 47.46%; Activity (K562 [20]): 44.32%; Activity (K562 [21]): 8.23%; Activity (K562 [22]): 44.32%

SMILES | IC50 [2] [nM] | IC50 [1] [nM] | IC50 (FM3A) [nM] | IC50 (CCRF-CEM) [nM] | IC50 (L1210) [nM] | IC50 (HeLa) [nM] | other results
COc1ccc2cc(C(=O)c3cc(OC)c(OC)c(OC)c3)oc2c1 | 700 | 59 | 100 | 70 | 90 | 110 | Activity (K562 [11]): 59.11%; Activity (K562 [12]): 1.83%; Activity (Bos taurus): 79%; Activity (K562 [13]): 16.36%; Activity (K562 [14]): 39.06%

— ChEMBL document CHEMBL1152591, “Design, synthesis and structure-activity relationship of 2-(3',4',5'-trimethoxybenzoyl)-benzo[b]furan derivatives as a novel class of inhibitors of tubulin polymerization” (Bioorg Med Chem, 2009)
